From publication PMC5116011 (The Journal of antibiotics, 2016)
Values after ≈ are worked out from the molar mass of the structure shown. Where two headings read alike, the source gives them in different places.

What was measured:
S. pyogenes ATCC700294 = test: MIC, microbroth dilution in Mueller-Hinton broth; assay type: cell-based; conditions: Streptococcus pyogenes, ATCC700294, read-out: MIC SPy
Summary of the method: (§1)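 CLSI broth microdilution in cation-adjusted Mueller-Hinton broth. Inocula were grown from MH agar colonies in MH broth, with a final inoculum of 10^5 CFU/ml. Test compound final range was 200–0.2 µg/ml, incubated 37°C for 18–20 h. MIC was the lowest concentration preventing visible growth. Runs were at least duplicate, and the mean MIC was reported.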

P. vulgaris ATCC 33420 = test: MIC, microbroth dilution in Mueller-Hinton broth; assay type: cell-based; conditions: Proteus vulgaris, ATCC33420, read-out: MIC PV
E. coli BW25113 = test: MIC, microbroth dilution in Mueller-Hinton broth; assay type: cell-based, Escherichia coli; conditions: for MIC EC MH+BP/CCCP / MIC EC + / MIC EC: E. coli BW25113; for MIC EC MH+BP/CCCP: MH broth with 30 µg/ml 2,2′-bipyridyl and 50 µg/ml CCCP; for MIC EC +: with clavulanic acid (6µg/ml); for MIC: Escherichia coli, BW25113, read-out: MIC EC, E. coli BW25113; for MIC / MIC EC: Mueller-Hinton broth (Table 2)
[1] = test system: E. coli BW25113 ΔampC derivative JW4111-2; assay type: cell-based, Escherichia coli; conditions: for MIC: Escherichia coli, BW25113, read-out: MIC ECΔampC −
E. faecalis ATCC33186 = test: MIC, microbroth dilution in Mueller-Hinton broth; assay type: cell-based; conditions: Enterococcus faecalis, ATCC33186, read-out: MIC EF
Summary of the method: as §1

[2] = test system: S. aureus -ATCC29213 (MSSA); test: MIC, microbroth dilution in Mueller-Hinton broth; assay type: cell-based; conditions: Staphylococcus aureus, read-out: MIC MSSA
Summary of the method: as §1

P. mirabilis ATCC 25933 = test: MIC, microbroth dilution in Mueller-Hinton broth; assay type: cell-based; conditions: Proteus mirabilis, ATCC25933, read-out: MIC PM
S. pneumoniae R6 = test: MIC, microbroth dilution in Mueller-Hinton broth; assay type: cell-based; conditions: Streptococcus pneumoniae, R6, read-out: MIC SP
Summary of the method: as §1

B. subtilis ATCC23857 = test: MIC, microbroth dilution in Mueller-Hinton broth; assay type: cell-based; conditions: Bacillus subtilis, ATCC23857, read-out: MIC BS
Summary of the method: as §1

[3] = test system: E. coli ATCC 35218 (Low-level TEM-1); test: MIC with and without clavulanic acid; assay type: cell-based; conditions: for MIC ATCC 35218 (Low-level TEM-1) + CLV: with clavulanic acid (6 µg/ml)
Summary of the method: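 Mueller-Hinton broth microdilution per CLSI, run in parallel without and with the β-lactamase inhibitor clavulanic acid (6 µg/ml). MH-broth-grown inoculum was at 10^5 CFU/ml final, with test compound at 200–0.2 µg/ml final. Incubation was 37°C, 18–20 h, and the visible-growth endpoint was read. At least duplicate determinations; the mean MIC was reported.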

B. anthracis sterne = test: microbe, parasite or virus in culture; assay type: cell-based; conditions: Bacillus anthracis, read-out: MIC BA
[4] = test system: E. coli BW25113 ΔtolC derivative JW5503-1; test: MIC, microbroth dilution in Mueller-Hinton broth; assay type: cell-based, Escherichia coli; conditions: for MIC: Escherichia coli
S. aureus NRS 70 (MRSA) = test: MIC, microbroth dilution in Mueller-Hinton broth; assay type: cell-based; conditions: Staphylococcus aureus, MRSA|NRS70, read-out: MIC MRSA
Summary of the method: as §1

P. aeruginosa PA01 = test: MIC, microbroth dilution in Mueller-Hinton broth; assay type: cell-based, Pseudomonas aeruginosa; conditions: for MIC PA MH+BP/CCCP / MIC PA +: P. aeruginosa PA01; for MIC PA MH+BP/CCCP: MH broth with 30 µg/ml 2,2′-bipyridyl and 50 µg/ml CCCP; for MIC PA +: with clavulanic acid (6µg/ml); for MIC: Pseudomonas aeruginosa
[5] = BW25113, read-out: MIC ECΔtolC MH
[6] = BW25113, read-out: MIC ECΔtolC MH+BP

Compound	MIC (S. pyogenes ATCC700294) [µg/mL]	MIC (P. vulgaris ATCC 33420) [µg/mL]	MIC EC MH+BP/CCCP (E. coli BW25113) [µg/mL]	MIC EC + (E. coli BW25113) [µg/mL]	MIC (E. coli BW25113) [µg/mL]	MIC ECΔampC + [1] [µg/mL]	MIC (E. faecalis ATCC33186) [µg/mL]	MIC [2] [µg/mL]	MIC (P. mirabilis ATCC 25933) [µg/mL]	MIC (S. pneumoniae R6) [µg/mL]	MIC (B. subtilis ATCC23857) [µg/mL]	MIC (B. anthracis sterne) [µg/mL]	MIC ECΔtolC MH+BP/CCCP [4] [µg/mL]	MIC ECΔtolC MH+CCCP [4] [µg/mL]	MIC (S. aureus NRS 70 (MRSA)) [µg/mL]	MIC PA MH+BP/CCCP (P. aeruginosa PA01) [µg/mL]	MIC PA + (P. aeruginosa PA01) [µg/mL]	MIC (P. aeruginosa PA01; PA01, read-out: MIC PA) [µg/mL]	MIC (P. aeruginosa PA01; PA01, read-out: MIC PA MH) [µg/mL]	MIC (P. aeruginosa PA01; PA01, read-out: MIC PA MH+BP) [µg/mL]	further results
CC1(C)SC2C(NC(=O)C(NC(=O)C3=C(O)C(Cc4ccccc4)NC3=O)c3ccccc3)C(=O)N2C1C(=O)O (stereo not shown) [Compound 2781]	0.39 (≈ 0.691 µM)	6.25 (≈ 11.1 µM)	3.13 (≈ 5.54 µM)	6.25	100 (≈ 177 µM)	3.13	25 (≈ 44.3 µM)	< 0.2	3.13 (≈ 5.54 µM)	< 0.2	0.78 (≈ 1.38 µM)	3.13 (≈ 5.54 µM)	1.56 (≈ 2.76 µM)	1.56 (≈ 2.76 µM)	25 (≈ 44.3 µM)	1.56 (≈ 2.76 µM)	3.13	12.5 (≈ 22.1 µM)	12.5 (≈ 22.1 µM)	6.25 (≈ 11.1 µM)	MIC [1]: 6.25 µg/mL (≈ 11.1 µM); MIC ([3]; Escherichia coli, ATCC35218, read-out: MIC ATCC 35218 (Low-level TEM-1) - CLV): > 200 µg/mL; MIC ATCC 35218 (Low-level TEM-1) + CLV [3]: 25 µg/mL; MIC ([4]; BW25113, read-out: MIC ECΔtolC): 3.13 µg/mL (≈ 5.54 µM); MIC [4, 5]: 3.13 µg/mL (≈ 5.54 µM); MIC [4, 6]: 3.13 µg/mL (≈ 5.54 µM); MIC (P. aeruginosa PA01; PA01, read-out: MIC PA MH+CCCP): 3.13 µg/mL (≈ 5.54 µM); MIC (P. aeruginosa PA01; PA01, read-out: MIC PA −): 12.5 µg/mL (≈ 22.1 µM)
CC1(C)SC2C(NC(=O)C(NC(=O)C3=C(O)C(Cc4ccc(F)cc4)NC3=O)c3ccccc3)C(=O)N2C1C(=O)O (stereo not shown) [Compound 2782]	0.78 (≈ 1.34 µM)	12.5 (≈ 21.5 µM)	3.13 (≈ 5.37 µM)	3.13	25 (≈ 42.9 µM)	3.13	6.25 (≈ 10.7 µM)	0.39 (≈ 0.669 µM)	12.5 (≈ 21.5 µM)	0.39 (≈ 0.669 µM)	1.56 (≈ 2.68 µM)	3.13 (≈ 5.37 µM)	1.56 (≈ 2.68 µM)	1.56 (≈ 2.68 µM)	12.5 (≈ 21.5 µM)	12.5 (≈ 21.5 µM)	12.5	25 (≈ 42.9 µM)	25 (≈ 42.9 µM)	25 (≈ 42.9 µM)	MIC [1]: 6.25 µg/mL (≈ 10.7 µM); MIC ATCC 35218 (Low-level TEM-1) + CLV [3]: 25 µg/mL; MIC ([4]; BW25113, read-out: MIC ECΔtolC): 1.56 µg/mL (≈ 2.68 µM); MIC [4, 5]: 1.56 µg/mL (≈ 2.68 µM); MIC [4, 6]: 3.13 µg/mL (≈ 5.37 µM); MIC (P. aeruginosa PA01; PA01, read-out: MIC PA MH+CCCP): 12.5 µg/mL (≈ 21.5 µM)
CC1(C)SC2C(NC(=O)C(NC(=O)C3=C(O)CN(c4ccccc4)C3=O)c3ccccc3)C(=O)N2C1C(=O)O (stereo not shown) [Compound 2919]	0.78 (≈ 1.42 µM)	25 (≈ 45.4 µM)	25 (≈ 45.4 µM)	50	6.25 to 12.5 (≈ 11.4 to 22.7 µM)	6.25	25 (≈ 45.4 µM)	0.78 (≈ 1.42 µM)	50 (≈ 90.8 µM)	< 0.2	1.56 (≈ 2.83 µM)	3.13 (≈ 5.68 µM)	1.56 (≈ 2.83 µM)	3.13 (≈ 5.68 µM)	50 (≈ 90.8 µM)	12.5 (≈ 22.7 µM)	12.5	50 (≈ 90.8 µM)	50 (≈ 90.8 µM)	50 (≈ 90.8 µM)	MIC EC (E. coli BW25113): 12.5 µg/mL (≈ 22.7 µM); MIC [1]: 12.5 µg/mL (≈ 22.7 µM); MIC ([4]; BW25113, read-out: MIC ECΔtolC): 3.13 µg/mL (≈ 5.68 µM); MIC [4, 5]: 6.25 µg/mL (≈ 11.4 µM); MIC [4, 6]: 3.13 µg/mL (≈ 5.68 µM); MIC (P. aeruginosa PA01; PA01, read-out: MIC PA MH+CCCP): 25 µg/mL (≈ 45.4 µM)
CC1(C)SC2C(NC(=O)C(NC(=O)C3=C(O)C(Cc4ccco4)NC3=O)c3ccccc3)C(=O)N2C1C(=O)O (stereo not shown) [Compound 3002]	0.39 (≈ 0.703 µM)	25 (≈ 45.1 µM)	1.56 (≈ 2.81 µM)	6.25	6.25 to 12.5 (≈ 11.3 to 22.5 µM)	6.25	25 (≈ 45.1 µM)	0.78 (≈ 1.41 µM)	1.56 (≈ 2.81 µM)	0.39 (≈ 0.703 µM)	1.56 (≈ 2.81 µM)	3.13 (≈ 5.64 µM)	0.78 (≈ 1.41 µM)	1.56 (≈ 2.81 µM)	50 (≈ 90.2 µM)	3.13 (≈ 5.64 µM)	3.13	12.5 (≈ 22.5 µM)	12.5 (≈ 22.5 µM)	12.5 (≈ 22.5 µM)	MIC EC (E. coli BW25113): 6.25 µg/mL (≈ 11.3 µM); MIC (P. aeruginosa PA01; PA01, read-out: MIC PA MH+CCCP): 6.25 µg/mL (≈ 11.3 µM); MIC (P. aeruginosa PA01; PA01, read-out: MIC PA −): 12.5 µg/mL (≈ 22.5 µM)
